In ChEMBL document CHEMBL4266005, “Discovery of a Biologically Active Bromodomain Inhibitor by Target-Directed Dynamic Combinatorial Chemistry” (ACS Med Chem Lett, 2018):
Activity calls are given as the source filed them. No cut-off for these calls is given here.

Tests used:
Trypanosoma cruzi [1] = assay: Binding affinity to recombinant Trypanosoma cruzi His/haemaglutinin-tagged BDF3 expressed in Escherichia coli BL21 assessed as compound amplification factor at 75 uM by LC-MS based dynamic combinatorial chemistry analysis
Outline: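 A dynamic acylhydrazone library was built from six aldehydes and four acylhydrazides (75 μM each) in 100 mM ammonium acetate, pH 6.5, with 3.75 mM aniline. It reached constant composition by about 10 h and was run with or without 100 μM recombinant TcBDF3. Amplification factor is the LC–MS peak area with template divided by the area without template.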

Trypanosoma cruzi [2] = assay: Binding affinity to recombinant Trypanosoma cruzi His/haemaglutinin-tagged BDF3 expressed in Escherichia coli BL21 at 100 uM by fluorescence spectra analysis
Outline: (§1)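 Intrinsic tryptophan (W117) fluorescence spectra were recorded for 10 μM recombinant TcBDF3 in 100 mM ammonium acetate, pH 6.5, alone and with increasing ligand; building blocks were tested at 100 μM. Quenching was analyzed by Stern–Volmer, modified Stern–Volmer and double-logarithmic plots, and Kd came from the double-logarithmic plot.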

Trypanosoma cruzi [3] = assay: Antitrypanosomal activity against Trypanosoma cruzi Dm28c trypomastigotes infected in African green monkey Vero cells after 24 hrs by CPRG/Nonidet reagent based beta-galactosidase reporter gene assay; type: functional, organism-based
Outline: (§2)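 β-Galactosidase-expressing parasites were exposed to 0–200 μM of compound. Growth inhibition was read from β-galactosidase activity, and IC50 was obtained by nonlinear regression of activity against concentration.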

Trypanosoma cruzi [4] = assay: Antitrypanosomal activity against Trypanosoma cruzi Dm28c epimastigotes infected in African green monkey Vero cells after 72 hrs by CPRG/Nonidet reagent based beta-galactosidase reporter gene assay; type: functional, organism-based; outline: as §2
Trypanosoma cruzi [5] = assay: Antitrypanosomal activity against Trypanosoma cruzi Dm28c amastigotes infected in African green monkey Vero cells after 48 hrs by CPRG/Nonidet reagent based beta-galactosidase reporter gene assay; type: functional, organism-based; outline: as §2
Vero = assay: Cytotoxicity against African green monkey Vero cells after 72 hrs by MTT assay; type: cell-based; conditions: Chlorocebus sabaeus
[6] = Selectivity index, ratio of IC50 for African green monkey Vero cells to IC50 for Trypanosoma cruzi Dm28c epimastigotes infected in African green monkey Vero cells; type: toxicity; conditions: read-out: Ratio IC50
Outline: (§3)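 Selectivity index is the Vero cell toxicity IC50 divided by the IC50 against the relevant extracellular or intracellular parasite form.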

[7] = Selectivity index, ratio of IC50 for African green monkey Vero cells to IC50 for Trypanosoma cruzi Dm28c amastigotes infected in African green monkey Vero cells; type: toxicity; conditions: read-out: Ratio IC50; outline: as §3
[8] = Selectivity index, ratio of IC50 for African green monkey Vero cells to IC50 for Trypanosoma cruzi Dm28c trypomastigotes infected in African green monkey Vero cells; type: toxicity; conditions: read-out: Ratio IC50; outline: as §3
Trypanosoma cruzi [9] = assay: Binding affinity to recombinant Trypanosoma cruzi His/haemaglutinin-tagged BDF3 expressed in Escherichia coli BL21 assessed as change in melting temperature at 10 uM by SYPRO orange based thermal shift assay
Trypanosoma cruzi [10] = assay: Binding affinity to recombinant Trypanosoma cruzi His/haemaglutinin-tagged BDF3 Y123A/L130A double mutant expressed in Escherichia coli BL21 by fluorescence spectra analysis
Outline: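 Intrinsic tryptophan fluorescence of 10 μM recombinant protein in 100 mM ammonium acetate, pH 6.5, measured with and without the hydrazone dynamic library. Maximum emission was normalized and compared.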

[11] = (§4) Binding affinity to recombinant Trypanosoma cruzi His/haemaglutinin-tagged BDF3 expressed in Escherichia coli BL21 by fluorescence spectra analysis; outline: as §1
Trypanosoma cruzi [12] = assay: Binding affinity to recombinant Trypanosoma cruzi His/haemaglutinin-tagged BDF3 Y123A/L130A double mutant expressed in Escherichia coli BL21 assessed as change in melting temperature at 10 uM by SYPRO orange based thermal shift assay
Trypanosoma cruzi [13] = assay: Binding affinity to recombinant Trypanosoma cruzi His/haemaglutinin-tagged BDF3 Y123A/L130A double mutant expressed in Escherichia coli BL21 by LC-MS based dynamic combinatorial chemistry analysis
Outline: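 Dynamic library of six aldehydes and four acylhydrazides (75 μM each) in 100 mM ammonium acetate, pH 6.5, with 3.75 mM aniline, equilibrated about 10 h, with and without 100 μM recombinant protein. Read-out: LC–MS peak areas. Amplification factor = peak area in templated library ÷ peak area in untemplated library.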

Trypanosoma cruzi [14] = assay: Antitrypanosomal activity against Trypanosoma cruzi Dm28c […] infected in African green monkey Vero cells at 25 uM after 48 hrs by CPRG/Nonidet reagent based beta-galactosidase reporter gene assay; type: functional, organism-based
Trypanosoma cruzi [15] = assay: as §4; outline: as §1
Trypanosoma cruzi [16] = assay: Binding affinity to recombinant Trypanosoma cruzi His/haemaglutinin-tagged BDF3 expressed in Escherichia coli BL21 assessed as change in melting temperature by SYPRO orange based thermal shift assay

| fold change (FC) (Trypanosoma cruzi [1]) | SMILES | also measured |
| --- | --- | --- |
| < 1 | O=C(N/N=C/CCC/C=N/NC(=O)c1cccs1)c1ccco1 | – |
| < 1 | O=C(N/N=C/c1ccc(CO)o1)c1ccccc1 | – |
| < 1 | O=C(N/N=C/c1ccc(CO)o1)c1ccco1 | – |
| < 1 | COc1cc(/C=N/NC(=O)c2ccccc2)cc(OC)c1OC | – |
| < 1 | COc1cc(/C=N/NC(=O)c2ccncc2)cc(OC)c1OC | – |
| – | NNC(=O)c1cccs1 | Activity (Trypanosoma cruzi [2]): inactive |
| < 1 | O=C(N/N=C/CCC/C=N/NC(=O)c1ccncc1)c1ccccc1 | – |
| < 1 | O=C(O)c1ccc(/C=N/NC(=O)c2cccs2)cc1 | – |
| < 1 | O=C(N/N=C/CCC/C=N/NC(=O)c1ccco1)c1ccccc1 | – |
| 1.5 to 2 | O=C(N/N=C/[C@H](O)[C@H](O)[C@H](O)[C@@H](O)CO)c1ccccc1 | – |
| < 1 | COc1cc(/C=N/NC(=O)c2ccncc2)ccc1O | – |
| < 1 | O=C(N/N=C/c1ccc(CO)o1)c1ccncc1 | – |
| < 1 | O=C(N/N=C/CCC/C=N/NC(=O)c1ccco1)c1ccco1 | – |
| < 1 | O=C(O)c1ccc(/C=N/NC(=O)c2ccncc2)cc1 | – |
| < 1 | O=C(O)c1ccc(/C=N/NC(=O)c2ccccc2)cc1 | – |
| < 1 | O=C(N/N=C/CCC/C=N/NC(=O)c1ccncc1)c1ccncc1 | – |
| – | O=C(Cn1ccnc1[N+](=O)[O-])NCc1ccccc1 [BENZNIDAZOLE] | IC50 (Trypanosoma cruzi [3]): 27.1 µM; IC50 (Trypanosoma cruzi [4]): 18.2 µM; IC50 (Trypanosoma cruzi [5]): 3.92 µM; IC50 (Vero): 30.2 µM |

| fold change (FC) (Trypanosoma cruzi [1]) | SMILES | also measured |
| --- | --- | --- |
| < 1 | O=C(N/N=C/CCC/C=N/NC(=O)c1ccco1)c1ccncc1 | – |
| – | CC1CS(=O)(=O)CCN1/N=C/c1ccc([N+](=O)[O-])o1 (stereo not drawn) [NIFURTIMOX] | IC50 (Trypanosoma cruzi [3]): 7 µM; selectivity ratio [6]: 14; IC50 (Trypanosoma cruzi [4]): 8 µM; IC50 (Trypanosoma cruzi [5]): 3 µM; IC50 (Vero): 115 µM; selectivity ratio [7]: 38; selectivity ratio [8]: 16 |
| 1.5 to 2 | COc1cc(/C=N/NC(=O)c2ccco2)ccc1O | – |
| < 1 | COc1cc(/C=N/NC(=O)c2ccco2)cc(OC)c1OC | – |
| 1.5 to 2 | COc1cc(/C=N/NC(=O)c2ccccc2)ccc1O | – |
| < 1 | O=C(N/N=C/CCC/C=N/NC(=O)c1cccs1)c1ccncc1 | – |
| < 1 | O=C(N/N=C/[C@H](O)[C@H](O)[C@H](O)[C@@H](O)CO)c1cccs1 | – |
| 1.2 | COc1cc(/C=N/NC(=O)c2cccs2)cc(OC)c1OC | Activity (Trypanosoma cruzi [14]): Active; Activity (Trypanosoma cruzi [15]): Active; Activity (Trypanosoma cruzi [16]): Active |
| 1.5 to 2 | O=C(N/N=C/CCC/C=N/NC(=O)c1cccs1)c1cccs1 | – |
| < 1 | O=C(N/N=C/CCC/C=N/NC(=O)c1cccs1)c1ccccc1 | – |
| < 1 | O=C(O)c1ccc(/C=N/NC(=O)c2ccco2)cc1 | – |
| < 1 | O=C(N/N=C/c1ccc(CO)o1)c1cccs1 | – |
| – | COc1cc(C=O)ccc1O | Activity (Trypanosoma cruzi [2]): inactive |
| 1.5 to 2 | O=C(N/N=C/[C@H](O)[C@H](O)[C@H](O)[C@@H](O)CO)c1ccncc1 | – |
| < 1 | O=C(N/N=C/[C@H](O)[C@H](O)[C@H](O)[C@@H](O)CO)c1ccco1 | – |
| < 1 | O=C(N/N=C/CCC/C=N/NC(=O)c1ccccc1)c1ccccc1 | – |

| SMILES | fold change (FC) (Trypanosoma cruzi [1]) | also measured |
| --- | --- | --- |
| COc1cc(/C=N/NC(=O)c2cccs2)ccc1O | 2.4 | IC50 (Trypanosoma cruzi [3]): 17.8 µM; selectivity ratio [6]: > 9; IC50 (Trypanosoma cruzi [4]): 23 µM; IC50 (Trypanosoma cruzi [5]): 13.1 µM; IC50 (Vero): > 200 µM; ΔTm (Trypanosoma cruzi [9]): 3.43 °C; selectivity ratio [7]: > 15; Activity (Trypanosoma cruzi [10]): inactive; Kd [11]: 1700 nM; selectivity ratio [8]: > 11; ΔTm (Trypanosoma cruzi [12]): 0.4 °C; Activity (Trypanosoma cruzi [13]): inactive |
